In ChEMBL document CHEMBL1926519, “B-Ring-modified and/or 5-demethylated nobiletin congeners: inhibitory activity against pro-MMP-9 production” (Bioorg Med Chem, 2011):
Activity calls are given as the source filed them. No cut-off for these calls is given here.

Tested on: not listed separately
Assay: Ratio of IC50 for PMA-stimulated pro MMP9 production in human SRA 01/04 cells to IC50 for TNFalpha-stimulated pro MMP9 production in human SRA 01/04 cells
Format: functional

| Structure (SMILES) | Ratio IC50 |
| --- | --- |
| COc1c(OC)c(OC)c2c(=O)cc(-c3ccccc3O)oc2c1OC | 170 |
| COc1ccc(-c2cc(=O)c3c(O)c(OC)c(OC)c(OC)c3o2)cc1OC [5-DEMETHYLNOBILETIN] | 14 |
| COc1cc(-c2cc(=O)c3c(O)c(OC)c(OC)c(OC)c3o2)ccc1O | 15 |
| COc1c(OC)c(O)c2c(=O)cc(-c3ccc(O)cc3)oc2c1OC [XANTHOMICROL] | 6 |

Tested on: not listed separately
Assay: Cytotoxicity against human SRA 01/04 cells at 64 uM after 24 hrs by LDH release assay
Format: cell-based
Outline: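 SRA01/04 lens epithelial cells seeded at 5,000/well, after 15–18 h washed with serum-free medium and exposed 24 h to test sample, final 64 lmol/L from DMSO stock. LDH in supernatant read at 570 nm. Percent specific release = (S−N)/(P−N)×100, P being 0.2% Tween-20 lysis and N cell- and serum-free medium. Triplicate means.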

| Structure (SMILES) | Activity |
| --- | --- |
| COc1c(OC)c(OC)c2c(=O)cc(-c3ccccc3O)oc2c1OC | Non-toxic |
| COc1c(OC)c(OC)c2c(=O)cc(-c3cc(O)cc(O)c3)oc2c1OC | Non-toxic |
| COc1ccc(-c2cc(=O)c3c(O)c(OC)c(OC)c(OC)c3o2)cc1OC [5-DEMETHYLNOBILETIN] | Non-toxic |
| COc1ccc(-c2cc(=O)c3c(O)c(OC)c(OC)c(OC)c3o2)cc1O | Non-toxic |
| COc1c(OC)c(OC)c2c(=O)cc(-c3ccc(OCc4ccccc4)cc3)oc2c1OC | Toxic |
| COc1ccccc1-c1cc(=O)c2c(OC)c(OC)c(OC)c(OC)c2o1 | Non-toxic |
| COc1ccc(-c2cc(=O)c3c(OC)c(OC)c(OC)c(OC)c3o2)cc1 [TANGERETIN] | Non-toxic |
| COc1cc(-c2cc(=O)c3c(O)c(OC)c(OC)c(OC)c3o2)ccc1O | Non-toxic |
| COc1c(OC)c(OC)c2c(=O)cc(-c3cccc(OCc4ccccc4)c3)oc2c1OC | Toxic |
| COc1cc(OC)cc(-c2cc(=O)c3c(OC)c(OC)c(OC)c(OC)c3o2)c1 | Non-toxic |
| COc1c(OC)c(OC)c2c(=O)cc(-c3cccc(O)c3)oc2c1OC | Non-toxic |
| COc1c(OC)c(O)c2c(=O)cc(-c3ccc(O)cc3)oc2c1OC [XANTHOMICROL] | Non-toxic |
| COc1cccc(-c2cc(=O)c3c(OC)c(OC)c(OC)c(OC)c3o2)c1 | Non-toxic |
| COc1c(OC)c(OC)c2c(=O)cc(-c3ccc(O)cc3)oc2c1OC | Non-toxic |

Species: Homo sapiens
Assay: Inhibition of PMA-stimulated pro MMP9 production in human SRA 01/04 cells at 64 uM after 24 hrs by SDS-PAGE based gelatin zymography assay
Format: functional, cell-based

| Structure (SMILES) | inhibition |
| --- | --- |
| COc1ccc(-c2cc(=O)c3c(O)c(OC)c(OC)c(OC)c3o2)cc1OC [5-DEMETHYLNOBILETIN] | inactive |
| COc1ccc(-c2cc(=O)c3c(O)c(OC)c(OC)c(OC)c3o2)cc1O | inactive |
| COc1c(OC)c(OC)c2c(=O)cc(-c3cccc(O)c3)oc2c1OC | inactive |

Tested on: not listed separately
Assay: Inhibition of PMA-stimulated pro MMP9 production in human SRA 01/04 cells after 24 hrs by SDS-PAGE based gelatin zymography assay
Format: functional, cell-based
Outline: (§1)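 Confluent SRA01/04 cells (DMEM, 20% heat-inactivated FBS, 37 °C, 5% CO2) treated 24 h with test sample at 0.25, 1, 4, 16, 64 µM plus PMA 10 nM or TNF-a 10 ng/mL. Media run on 10% SDS–PAGE with 0.6 mg/mL gelatin, incubated at 37 °C in Tris–HCl pH 7.5/CaCl2/ZnCl2, Coomassie-stained. Pro-MMP-9 bands quantified densitometrically, giving IC50, triplicate means.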

| Structure (SMILES) | IC50 [µM] |
| --- | --- |
| COc1ccc(-c2cc(=O)c3c(O)c(OC)c(OC)c(OC)c3o2)cc1O | 1.5 |
| COc1cc(-c2cc(=O)c3c(O)c(OC)c(OC)c(OC)c3o2)ccc1O | 0.7 |
| COc1cc(OC)cc(-c2cc(=O)c3c(OC)c(OC)c(OC)c(OC)c3o2)c1 | 12 |
| COc1cccc(-c2cc(=O)c3c(OC)c(OC)c(OC)c(OC)c3o2)c1 | 5.5 |

Next, values leading:

| IC50 [µM] | Structure (SMILES) |
| --- | --- |
| 0.4 | COc1c(OC)c(OC)c2c(=O)cc(-c3ccccc3O)oc2c1OC |
| 8.1 | COc1c(OC)c(OC)c2c(=O)cc(-c3cc(O)cc(O)c3)oc2c1OC |
| 3 | COc1ccc(-c2cc(=O)c3c(O)c(OC)c(OC)c(OC)c3o2)cc1OC [5-DEMETHYLNOBILETIN] |
| 13.7 | COc1ccccc1-c1cc(=O)c2c(OC)c(OC)c(OC)c(OC)c2o1 |
| 6.8 | COc1ccc(-c2cc(=O)c3c(OC)c(OC)c(OC)c(OC)c3o2)cc1 [TANGERETIN] |
| 2.5 | COc1c(OC)c(OC)c2c(=O)cc(-c3cccc(O)c3)oc2c1OC |
| 3.5 | COc1c(OC)c(O)c2c(=O)cc(-c3ccc(O)cc3)oc2c1OC [XANTHOMICROL] |
| 2.6 | COc1c(OC)c(OC)c2c(=O)cc(-c3ccc(O)cc3)oc2c1OC |

Tested on: not listed separately
Assay: Inhibition of TNFalpha-stimulated pro MMP9 production in human SRA 01/04 cells after 24 hrs by SDS-PAGE based gelatin zymography assay
Format: functional, cell-based
Outline: as §1

| Structure (SMILES) | IC50 [µM] |
| --- | --- |
| COc1ccc(-c2cc(=O)c3c(O)c(OC)c(OC)c(OC)c3o2)cc1O | 29.6 |
| COc1cc(-c2cc(=O)c3c(O)c(OC)c(OC)c(OC)c3o2)ccc1O | 10.6 |
| COc1cc(OC)cc(-c2cc(=O)c3c(OC)c(OC)c(OC)c(OC)c3o2)c1 | 25.8 |
| COc1cccc(-c2cc(=O)c3c(OC)c(OC)c(OC)c(OC)c3o2)c1 | 15.5 |

The remaining lines, values ahead:

| IC50 [µM] | Structure (SMILES) |
| --- | --- |
| 68 | COc1c(OC)c(OC)c2c(=O)cc(-c3ccccc3O)oc2c1OC |
| 24 | COc1c(OC)c(OC)c2c(=O)cc(-c3cc(O)cc(O)c3)oc2c1OC |
| 42.4 | COc1ccc(-c2cc(=O)c3c(O)c(OC)c(OC)c(OC)c3o2)cc1OC [5-DEMETHYLNOBILETIN] |
| 24 | COc1ccccc1-c1cc(=O)c2c(OC)c(OC)c(OC)c(OC)c2o1 |
| 33.2 | COc1ccc(-c2cc(=O)c3c(OC)c(OC)c(OC)c(OC)c3o2)cc1 [TANGERETIN] |
| 23.5 | COc1c(OC)c(OC)c2c(=O)cc(-c3cccc(O)c3)oc2c1OC |
| 22.3 | COc1c(OC)c(O)c2c(=O)cc(-c3ccc(O)cc3)oc2c1OC [XANTHOMICROL] |
| 14.3 | COc1c(OC)c(OC)c2c(=O)cc(-c3ccc(O)cc3)oc2c1OC |
